An excerpt weighted towards active compounds, which were near 3% of everything screened.
C2C12 statin: protects C2C12 myotubes from simvastatin toxicity; ATP luminescence, 48 h; scaled: DMSO 0, geranylgeraniol control 100; rescue of ATP level, % at 7.49 µM; 330,000 compounds, 0.78% hits; AID 602340;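 active = mean ATP rescue above about 67%, or every replicate alone reaching that limit, limit read from the data, passing the limit was not always enough; inconclusive = no clear call, values can overlap the other calls; inactive = mean under the limit and some replicate under it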;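 note: myotubes were challenged with 10 µM simvastatin during compound exposure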
SIRT5 inh: blocks human SIRT5 desuccinylation of peptide; Q9NXA8; Purified SirT5, succinyl-peptide AMC, trypsin-coupled fluorescence; inhibition, % at 15 µM; 330,000 compounds, 1.1% hits; in the data active = inhibition above about 15%; inconclusive = no clear call, values can overlap the other calls
Target sequence (Q9NXA8 whole entry, looked up): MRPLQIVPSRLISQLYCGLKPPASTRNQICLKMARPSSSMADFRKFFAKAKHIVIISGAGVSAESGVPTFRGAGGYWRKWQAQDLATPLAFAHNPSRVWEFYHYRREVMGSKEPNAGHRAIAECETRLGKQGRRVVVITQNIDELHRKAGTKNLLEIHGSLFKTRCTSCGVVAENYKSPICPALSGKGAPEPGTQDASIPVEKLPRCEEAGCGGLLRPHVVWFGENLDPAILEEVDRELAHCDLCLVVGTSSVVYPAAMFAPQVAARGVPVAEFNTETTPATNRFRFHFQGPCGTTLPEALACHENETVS
PGC1a acetyl inh: PGC1a acetylation modulation, inhibitor mode; U2OS PGC1a acetylation, AlphaScreen anti-acetyl-lysine; with virally co-expressed GCN5 acetyltransferase; inhibition, % at 15.6 µM; 350,000 compounds, 0.17% hits;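 active = every replicate shows inhibition of at least 40%; inconclusive = mean inhibition at least 40% but some replicate below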
rRNA inh HTS: selective bacterial rRNA inhibition in E. coli; E. coli WT GFP vs humanized-ribosome RFP mutants, fluorescence, 24 h; active compounds read low; DMSO median 0, no signal -100; GFP signal change (wild-type ribosome), % (no concentration beside the values); 350,000 compounds, 1.6% hits;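 active = significant combined selectivity score with lowered wild-type GFP, culture density cut under 30%, mutant RFP and density less affected; inactive = any of these conditions unmet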
S100A4 MyoIIA: blocks human S100A4 binding to myosin IIA peptide; P26447; S100A4/TAMRA-MyoIIA peptide fluorescence polarization; inhibition, % at 10.7 µM; 360,000 compounds, 0.14% hits;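 active = mean inhibition of at least 70% across replicates, with every replicate also reaching that level; inconclusive = mean inhibition reaches 70% but some replicates fall short; inactive = mean inhibition below 70%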
Target sequence (P26447 whole entry, looked up): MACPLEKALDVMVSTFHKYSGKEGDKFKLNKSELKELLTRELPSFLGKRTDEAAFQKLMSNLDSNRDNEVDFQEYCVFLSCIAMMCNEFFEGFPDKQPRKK
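Material: S100A4 monomer protein / Buffer or medium: 50 mM HEPES pH 7.2, 10 mM CaCl2, 100 mM KCl / Times: 5 min incubation before reading / Benchmarks: neutral control DMSO, positive control TFP / Reagent: labelled myosin peptide probe, 5 nM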
Cneo AK release: Cryptococcus neoformans lysis via adenylate kinase release | C. neoformans lysis, adenylate kinase release luminescence, 4 h; normalised: neutral wells 0, clomiphene wells 100 | lysis activity, % at 15 µM | 360,000 compounds, 0.2% hits | AID 651654;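 active = mean lysis activity across replicates of at least 80%, whatever share of replicates individually reach that level; inactive = mean lysis activity below 80%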
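Assay system: Cryptococcus neoformans yeast cells / Dosing: single-point compound dose / Timing: 4 h at 37 °C static, read 1 h later / Measured by: luminescence of released adenylate kinase using an AK detection reagent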
Of the large screens only hits and unclear results are named; the others gave an inactive call; ! = not confirmed by another sample.

N/C(=N\c1nc2ccccc2o1)NC(=O)c1ccc(F)cc1	C2C12 statin 83 (no result: SIRT5 inh, rRNA inh HTS, S100A4 MyoIIA)
COc1ccc(OCC(=O)Nc2ccc(S(=O)(=O)Nc3cc(C)on3)cc2)cc1	none
CCOCCn1c(COc2ccccc2)nc2ccccc21	C2C12 statin 122.4 (no result: SIRT5 inh, rRNA inh HTS, S100A4 MyoIIA)
C[C@@H]1CN([C@H](C)CO)C(=O)Cc2cc(NS(=O)(=O)c3cccs3)ccc2O[C@H]1CN(C)Cc1ccc2c(c1)OCO2	none
CC=Cc1ccc2n(c1=O)C[C@H]1[C@H](CO)[C@@H](C(=O)NCC3CC3)[C@@H]2N1Cc1ccncc1 (mixture of isomers)	none (no result: PGC1a acetyl inh)
CSc1c(-c2ccccn2)c(N)nn1C(=O)C1CCC1	none (no result: rRNA inh HTS, Cneo AK release)
CCN1C(=O)[C@H]2[C@@H](c3ccc(C)cc3)N[C@]3(CCCN(Cc4ccc(C)cc4)C3=O)[C@H]2C1=O	none (no result: rRNA inh HTS)
O=C1Oc2ccccc2C(=O)/C1=C/N1CCN(c2ccccc2F)CC1	rRNA inh HTS -30 (no result: Cneo AK release)
Cc1noc(C)c1NC(=O)N(C)C[C@@H]1OCCCC[C@H](C)Oc2ccc(NS(=O)(=O)c3c(C)noc3C)cc2C(=O)N([C@H](C)CO)C[C@@H]1C	none
Cc1nc(N2CCCCC2)sc1C(=O)c1cccc([N+](=O)[O-])c1	none (no result: C2C12 statin, PGC1a acetyl inh, Cneo AK release)
COc1ccc(Br)cc1-c1noc(-c2ccncc2)n1	none (no result: SIRT5 inh, rRNA inh HTS, S100A4 MyoIIA)
CC1Cc2ccccc2N1C(=O)c1cnc2ccccn2c1=O (stereo not drawn)	none (no result: SIRT5 inh, rRNA inh HTS, S100A4 MyoIIA)
C[C@H](CO)N1C[C@H](C)[C@@H](CN(C)S(=O)(=O)c2ccc(C#N)cc2)OCc2ccccc2-c2ccccc2C1=O	none
COc1cccc(-c2ccc3c(c2)[C@H]2[C@H](CCN2C(=O)c2ccc(F)cc2)[C@@H](CO)N3C)c1	none (no result: SIRT5 inh, S100A4 MyoIIA)
N#Cc1c(-c2ccccc2)nc(SCC(=O)N(c2ccccc2)c2ccccc2)[nH]c1=O	rRNA inh HTS -49.3
NC(N)=N/N=C/c1ccccc1Cl	SIRT5 inh 18
CC(=O)NC1(C(F)(F)F)NC(=O)N(CCc2ccccc2)C1=O (stereo not drawn)	none
C[C@@H]1CN([C@H](C)CO)C(=O)Cc2cc(NC(=O)C3CCCCC3)ccc2O[C@H]1CN(C)Cc1ccc(Cl)c(Cl)c1	C2C12 statin 139.4
CCn1c(=N)n(CC(=O)C(C)(C)C)c2ccccc21	rRNA inh HTS -23
Cc1cccc(COc2ccc(/C=C3/C(=O)N(C)C(=S)N3C)cc2)c1	PGC1a acetyl inh 71
C/C=C/c1cccc(-c2nc(C(=O)NCCN3CCCCC3)cc3c2[C@H](CCO)N([S@@](=O)C(C)(C)C)C3)c1	none (no result: C2C12 statin, SIRT5 inh, PGC1a acetyl inh, S100A4 MyoIIA, Cneo AK release)
CCOC(=O)N1CCN(CCC(=O)Nc2ccc(OC)cc2OC)CC1	none
COc1ccccc1/C=C/C(=O)Nc1ccc(S(=O)(=O)Nc2cc(C)on2)cc1	rRNA inh HTS -35
O=C(CSc1nc(-c2ccco2)cc(C(F)(F)F)n1)NCCc1ccccc1	C2C12 statin 89.3 (no result: SIRT5 inh, rRNA inh HTS, S100A4 MyoIIA, Cneo AK release)
C[C@H](CO)N1C[C@H](C)[C@H](CN(C)Cc2ccc(Oc3ccccc3)cc2)Oc2ncc(-c3cncnc3)cc2C1=O	none
O=C(C1=C[C@@H](c2ccc3c(c2)OCO3)C[C@@H](OCc2ccc(CO)cc2)O1)N1CCCCCCC1	none (no result: C2C12 statin, PGC1a acetyl inh, rRNA inh HTS)
C[C@H](NC(=O)C[C@@H]1C=C[C@@H](NC(=O)CN2CCOCC2)[C@@H](CO)O1)c1ccccc1	SIRT5 inh 27!
COc1cccc2cc(C(=O)N3CC(C)OC(C)C3)c(=O)oc12 (stereo not drawn)	none (no result: PGC1a acetyl inh)
CN(CC(=O)Nc1ccccc1Cl)C(=O)COC(=O)c1nc(Cl)c(Cl)c(Cl)c1Cl	rRNA inh HTS -17.8 (no result: C2C12 statin)
O=C(Nc1cscc1S(=O)(=O)c1ccc(Cl)cc1)c1ccccc1Cl	none
Cc1ccc(S(=O)(=O)N(C)C[C@H]2Oc3c(NC(=O)Nc4ccccc4)cccc3C(=O)N([C@@H](C)CO)C[C@H]2C)cc1	C2C12 statin 123 (no result: SIRT5 inh)
O=C(c1ccccc1)c1cccn1CC(=O)N1CCCCCC1	C2C12 statin 109.7 (no result: SIRT5 inh, rRNA inh HTS, S100A4 MyoIIA, Cneo AK release)
COC(=O)[C@@H]1[C@@H](CO)[C@@H]2Cn3c(ccc(-c4ccccc4F)c3=O)[C@@H]2N1Cc1ccncc1	none (no result: PGC1a acetyl inh)
CCOc1cc(C)c(Cl)cc1S(=O)(=O)N(C)C	none (no result: SIRT5 inh, rRNA inh HTS, S100A4 MyoIIA)
COc1ccc(CCNC(=O)c2cc3c(=O)n4ccccc4nc3n(C3CCCCC3)c2=N)cc1OC	rRNA inh HTS -20
CN(C)Cc1cn(CC[C@@H]2CC[C@H](N)[C@@H](CO)O2)nn1	none
Cc1ccc(Cl)cc1NC(=S)N(Cc1ccccc1)Cc1cccnc1	rRNA inh HTS -26 (no result: C2C12 statin, Cneo AK release)
Cc1c(NC(=O)C(C)OC(=O)COc2cccc3c2OC(C)(C)C3)c(=O)n(-c2ccccc2)n1C (stereo not drawn)	C2C12 statin 114 (no result: SIRT5 inh, rRNA inh HTS, S100A4 MyoIIA)
COc1ccccc1C#Cc1ccc([C@H]2[C@@H](CO)N3CCCCN(C(=O)C4CCCC4)C[C@@H]23)cc1	SIRT5 inh 18.7 (no result: C2C12 statin, rRNA inh HTS)
C[C@@H]1CCCCO[C@@H](CN(C)S(=O)(=O)c2cn(C)cn2)[C@H](C)CN([C@@H](C)CO)C(=O)c2cc(NS(=O)(=O)c3ccccc3)ccc2O1	none (no result: C2C12 statin)
Cc1noc(C)c1NC(=O)Nc1ccc2c(c1)C(=O)N(C)[C@@H]1CC[C@@H](CC(=O)NCc3ccc(Cl)cc3)O[C@@H]1CO2	none (no result: PGC1a acetyl inh)
CNC[C@@H]1OCCCC[C@@H](C)Oc2ccc(NS(=O)(=O)c3ccc(OC)cc3)cc2C(=O)N([C@H](C)CO)C[C@@H]1C	none
CCCC#Cc1ccc([C@H]2[C@H]3CN(C(=O)Cc4cccnc4)CC(=O)N3[C@H]2CO)cc1	SIRT5 inh 22 (no result: C2C12 statin, Cneo AK release)
CO[C@H]1CC[C@@H]2CCOc3c(C#N)cccc3C(=O)N(C)C[C@@H](OC)[C@@H](C)C(=O)N(C)C[C@@H]1O2	Cneo AK release 84.8 (no result: PGC1a acetyl inh)
CCCCCCCC(=O)N/N=C/c1ccc(Br)cc1	C2C12 statin 133 (no result: SIRT5 inh, rRNA inh HTS, S100A4 MyoIIA)
CC(C)Cc1ccc(-c2cc3nc(NCCc4ccc(S(N)(=O)=O)cc4)ccn3n2)cc1	SIRT5 inh 20
Cc1nc2ccccn2c1C(=O)CSc1ccccc1	rRNA inh HTS -37 (no result: C2C12 statin, Cneo AK release)
Cc1ccc(O)c(C(=O)/C=C/c2ccc3c(c2)OCCCO3)c1	none (no result: C2C12 statin, PGC1a acetyl inh, Cneo AK release)
O=C(CSc1nncn1-c1ccccc1)Nc1ccccc1	none

Compound activity from PubChem BioAssay.
